In ChEMBL document CHEMBL3872252, “New bithiazolyl hydrazones: Novel synthesis, characterization and antitubercular evaluation” (Bioorg Med Chem Lett, 2017):
≈ marks a conversion by molar mass, not a printed value.

What was measured:
[1] = Antitubercular activity against Mycobacterium tuberculosis H37Ra ATCC 25177 dormant stage infected in human THP1 cells measured on day 12 by nitrate reductase assay; assay type: functional, THP-1; conditions: ATCC 25177, 288 h
[2] = Antitubercular activity against Mycobacterium tuberculosis H37Ra ATCC 25177 active stage infected in human THP1 cells measured on day 8 by nitrate reductase assay; assay type: functional, THP-1; conditions: ATCC 25177, 192 h
[3] = Antitubercular activity against Mycobacterium tuberculosis H37Ra ATCC 25177 active stage measured on day 8 by XTT reduction menadione based two-fold dilution assay; assay type: functional; conditions: ATCC 25177, 192 h
How it was run: (§1)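 M. tuberculosis H37Ra ATCC 25177 was exposed to 0.7–100 μg/mL in two-fold steps (0.7, 1.5, 3.1 … 100). Active stage was read after 8 days and dormant stage after 12 days of incubation. Inhibition was read by XTT reduction menadione assay (XRMA), absorbance 470 nm. MIC90 is the concentration giving ≥90% inhibition (µg/mL).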

[4] = Antitubercular activity against Mycobacterium tuberculosis H37Ra ATCC 25177 dormant stage measured on day 12 by XTT reduction menadione based two-fold dilution assay; assay type: functional; conditions: ATCC 25177, 288 h; how it was run: as §1
[5] = Antitubercular activity against Mycobacterium bovis BCG ATCC 35743 active stage measured on day 8 by nitrate reductase based two-fold dilution assay; assay type: functional, Mycobacterium bovis BCG str. ATCC 35743; conditions: Mycobacterium tuberculosis variant bovis BCG, ATCC 35743, 192 h
[6] = Antitubercular activity against Mycobacterium bovis BCG ATCC 35743 dormant stage measured on day 12 by nitrate reductase based two-fold dilution assay; assay type: functional, Mycobacterium bovis BCG str. ATCC 35743; conditions: Mycobacterium tuberculosis variant bovis BCG, ATCC 35743, 288 h
[7] = Cytotoxicity against human THP1 cells by MTT assay; assay type: toxicity, cell-based, THP-1; conditions: for GI90: thp-1
[8] = Cytotoxicity against human MCF7 cells by MTT assay; assay type: toxicity, cell-based; conditions: for GI90: mcf7
[9] = Cytotoxicity against human HCT116 cells by MTT assay; assay type: toxicity, cell-based, HCT-116; conditions: for GI90: hct-116
[10] = Selectivity index, ratio of GI50 for human MCF7 cells to MIC90 for Mycobacterium tuberculosis H37Ra ATCC 25177 active stage; assay type: toxicity, cell-based; conditions: read-out: Selectivity Index
How it was run: (§2)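 Cytotoxicity was measured on human MCF-7, HCT116 and THP-1 cells by MTT assay, with paclitaxel as reference. GI50 is the concentration inhibiting 50% of cell growth. The selectivity index is GI50 for the given cell line divided by MIC90 for the given mycobacterial strain and stage.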

[11] = Selectivity index, ratio of GI50 for human MCF7 cells to MIC90 for Mycobacterium tuberculosis H37Ra ATCC 25177 dormant stage; assay type: toxicity, cell-based; conditions: read-out: Selectivity Index
How it was run: (§3)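 Cytotoxicity was measured on human MCF-7, HCT116 and THP-1 cells by MTT assay, with paclitaxel as reference. The selectivity index is GI50 for the given cell line divided by MIC90 for the given mycobacterial strain and stage.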

[12] = Selectivity index, ratio of GI50 for human MCF7 cells to MIC90 for Mycobacterium bovis BCG ATCC 35743 active stage; assay type: toxicity, cell-based; conditions: read-out: Selectivity Index; how it was run: as §2
[13] = Selectivity index, ratio of GI50 for human MCF7 cells to MIC90 for Mycobacterium bovis BCG ATCC 35743 dormant stage; assay type: toxicity, cell-based; conditions: read-out: Selectivity Index; how it was run: as §3
[14] = Selectivity index, ratio of GI50 for human HCT116 cells to MIC90 for Mycobacterium tuberculosis H37Ra ATCC 25177 active stage; assay type: toxicity, cell-based, HCT-116; conditions: read-out: Selectivity Index; how it was run: as §2
[15] = Selectivity index, ratio of GI50 for human HCT116 cells to MIC90 for Mycobacterium tuberculosis H37Ra ATCC 25177 dormant stage; assay type: toxicity, cell-based, HCT-116; conditions: read-out: Selectivity Index; how it was run: as §3
[16] = Selectivity index, ratio of GI50 for human HCT116 cells to MIC90 for Mycobacterium bovis BCG ATCC 35743 active stage; assay type: toxicity, cell-based, HCT-116; conditions: read-out: Selectivity Index; how it was run: as §2
[17] = Selectivity index, ratio of GI50 for human HCT116 cells to MIC90 for Mycobacterium bovis BCG ATCC 35743 dormant stage; assay type: toxicity, cell-based, HCT-116; conditions: read-out: Selectivity Index; how it was run: as §3
[18] = Selectivity index, ratio of GI50 for human THP1 cells to MIC90 for Mycobacterium tuberculosis H37Ra ATCC 25177 active stage; assay type: toxicity, cell-based, THP-1; conditions: read-out: Selectivity Index; how it was run: as §2
[19] = Selectivity index, ratio of GI50 for human THP1 cells to MIC90 for Mycobacterium tuberculosis H37Ra ATCC 25177 dormant stage; assay type: toxicity, cell-based, THP-1; conditions: read-out: Selectivity Index; how it was run: as §3
[20] = Selectivity index, ratio of GI50 for human THP1 cells to MIC90 for Mycobacterium bovis BCG ATCC 35743 active stage; assay type: toxicity, cell-based, THP-1; conditions: read-out: Selectivity Index; how it was run: as §2
[21] = Selectivity index, ratio of GI50 for human THP1 cells to MIC90 for Mycobacterium bovis BCG ATCC 35743 dormant stage; assay type: toxicity, cell-based, THP-1; conditions: read-out: Selectivity Index; how it was run: as §3
Escherichia coli [22] = assay: Growth inhibition of Escherichia coli at 30 ug/ml; assay type: functional; conditions: read-out: GI
Escherichia coli [23] = assay: Growth inhibition of Escherichia coli at 10 ug/ml; assay type: functional; conditions: read-out: GI
Escherichia coli [24] = assay: Growth inhibition of Escherichia coli at 3 ug/ml; assay type: functional; conditions: read-out: GI
How it was run: (§4)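 Screened against Gram-negative E. coli and P. aeruginosa and Gram-positive S. aureus and B. subtilis. Compound was tested at 3 µg/ml, and the read-out is percent growth inhibition.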

Pseudomonas aeruginosa [25] = assay: Growth inhibition of Pseudomonas aeruginosa at 30 ug/ml; assay type: functional; conditions: read-out: GI
Pseudomonas aeruginosa [26] = assay: Growth inhibition of Pseudomonas aeruginosa at 10 ug/ml; assay type: functional; conditions: read-out: GI
Pseudomonas aeruginosa [27] = assay: Growth inhibition of Pseudomonas aeruginosa at 3 ug/ml; assay type: functional; conditions: read-out: GI; how it was run: as §4
Staphylococcus aureus [28] = assay: Growth inhibition of Staphylococcus aureus at 30 ug/ml; assay type: functional; conditions: read-out: GI
Staphylococcus aureus [29] = assay: Growth inhibition of Staphylococcus aureus at 10 ug/ml; assay type: functional; conditions: read-out: GI
Staphylococcus aureus [30] = assay: Growth inhibition of Staphylococcus aureus at 3 ug/ml; assay type: functional; conditions: read-out: GI; how it was run: as §4
Bacillus subtilis [31] = assay: Growth inhibition of Bacillus subtilis at 30 ug/ml; assay type: functional; conditions: read-out: GI
Bacillus subtilis [32] = assay: Growth inhibition of Bacillus subtilis at 10 ug/ml; assay type: functional; conditions: read-out: GI
Bacillus subtilis [33] = assay: Growth inhibition of Bacillus subtilis at 3 ug/ml; assay type: functional; conditions: read-out: GI; how it was run: as §4

C/C(=N\Nc1nc(-c2ccccc2)cs1)c1sc(C)nc1C
MIC90 [1]: 23.4 µg/mL (≈ 71.3 µM) | MIC90 [2]: 32.5 µg/mL (≈ 99.1 µM) | IC50 [3]: 0.82 µg/mL (≈ 2.5 µM) | MIC90 [3]: 25.3 µg/mL (≈ 77.1 µM) | IC50 [4]: 2 µg/mL (≈ 6.09 µM) | MIC90 [4]: 16.5 µg/mL (≈ 50.1 µM) | IC50 [5]: 11.6 µg/mL (≈ 35.4 µM) | MIC90 [5]: 40.4 µg/mL (≈ 123 µM) | IC50 [6]: 3.81 µg/mL (≈ 11.6 µM) | MIC90 [6]: 17.2 µg/mL (≈ 52.4 µM) | GI50 ([7]; THP1 cells): > 100 µg/mL | GI90 [7]: > 100 µg/mL | GI50 ([8]; MCF7 cells): > 100 µg/mL | GI90 [8]: > 100 µg/mL | GI50 ([9]; HCT116 cells): > 100 µg/mL | GI90 [9]: > 100 µg/mL | selectivity ratio [10]: 4 | selectivity ratio [11]: 6 | selectivity ratio [12]: 2 | selectivity ratio [13]: 26 | selectivity ratio [14]: 4 | selectivity ratio [15]: 6 | selectivity ratio [16]: 2 | selectivity ratio [17]: 26 | selectivity ratio [18]: 4 | selectivity ratio [19]: 6 | selectivity ratio [20]: 2 | selectivity ratio [21]: 26 | inhibition of growth at 30 µg/mL (Escherichia coli [22]): 82.3% | inhibition of growth at 10 µg/mL (Escherichia coli [23]): 83.7% | inhibition of growth at 3 µg/mL (Escherichia coli [24]): 81.8% | inhibition of growth at 30 µg/mL (Pseudomonas aeruginosa [25]): 82.4% | inhibition of growth at 10 µg/mL (Pseudomonas aeruginosa [26]): 84% | inhibition of growth at 3 µg/mL (Pseudomonas aeruginosa [27]): 81.8% | inhibition of growth at 30 µg/mL (Staphylococcus aureus [28]): 81.3% | inhibition of growth at 10 µg/mL (Staphylococcus aureus [29]): 82.8% | inhibition of growth at 3 µg/mL (Staphylococcus aureus [30]): 80.7% | inhibition of growth at 30 µg/mL (Bacillus subtilis [31]): 79.9% | inhibition of growth at 10 µg/mL (Bacillus subtilis [32]): 81.5% | inhibition of growth at 3 µg/mL (Bacillus subtilis [33]): 79.2%

CC(=O)O[C@H]1C(=O)[C@@]2(C)[C@H]([C@H](OC(=O)c3ccccc3)[C@]3(O)C[C@H](OC(=O)[C@H](O)[C@@H](NC(=O)c4ccccc4)c4ccccc4)C(C)=C1C3(C)C)[C@]1(OC(C)=O)CO[C@@H]1C[C@@H]2O [PACLITAXEL]
GI90 [7]: 5.814 µg/mL (≈ 6.81 µM) | GI90 [8]: 0.075 µg/mL (≈ 0.0878 µM) | GI90 [9]: 5.21 µg/mL (≈ 6.1 µM)

CO[C@H]1/C=C/O[C@@]2(C)Oc3c(C)c(O)c4c(O)c(c(/C=N/N5CCN(C)CC5)c(O)c4c3C2=O)NC(=O)/C(C)=C\C=C\[C@H](C)[C@H](O)[C@@H](C)[C@@H](O)[C@@H](C)[C@H](OC(C)=O)[C@@H]1C [RIFAMPIN]
MIC90 [1]: 0.7 µg/mL (≈ 0.851 µM) | MIC90 [2]: 0.5 µg/mL (≈ 0.608 µM) | IC50 [3]: 0.51 µg/mL (≈ 0.62 µM) | MIC90 [3]: 0.51 µg/mL (≈ 0.62 µM) | IC50 [4]: 0.75 µg/mL (≈ 0.911 µM) | MIC90 [4]: 0.75 µg/mL (≈ 0.911 µM) | IC50 [5]: 0.45 µg/mL (≈ 0.547 µM) | MIC90 [5]: 0.45 µg/mL (≈ 0.547 µM) | IC50 [6]: 0.81 µg/mL (≈ 0.984 µM) | MIC90 [6]: 0.81 µg/mL (≈ 0.984 µM) | GI90 [7]: > 100 µg/mL | GI90 [8]: > 100 µg/mL | GI90 [9]: > 100 µg/mL
